An excerpt weighted towards active compounds, which were near 0.73% of everything screened.
TNAP inh hi DEA: blocks human TNAP under high phosphate acceptor concentration; purified TNAP, CDP-star luminescence, 1 M DEA; inhibition, % at 20 µM; 200,000 tested, 0.03% active; AID 1135;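 active means over 50% inhibition of tissue-nonspecific alkaline phosphatase at 20 µM in the single-dose screen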;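 further: plate controls were DMSO wells for no effect and EDTA-quenched wells as full inhibition for full effect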
Target sequence (P05186 whole entry, looked up): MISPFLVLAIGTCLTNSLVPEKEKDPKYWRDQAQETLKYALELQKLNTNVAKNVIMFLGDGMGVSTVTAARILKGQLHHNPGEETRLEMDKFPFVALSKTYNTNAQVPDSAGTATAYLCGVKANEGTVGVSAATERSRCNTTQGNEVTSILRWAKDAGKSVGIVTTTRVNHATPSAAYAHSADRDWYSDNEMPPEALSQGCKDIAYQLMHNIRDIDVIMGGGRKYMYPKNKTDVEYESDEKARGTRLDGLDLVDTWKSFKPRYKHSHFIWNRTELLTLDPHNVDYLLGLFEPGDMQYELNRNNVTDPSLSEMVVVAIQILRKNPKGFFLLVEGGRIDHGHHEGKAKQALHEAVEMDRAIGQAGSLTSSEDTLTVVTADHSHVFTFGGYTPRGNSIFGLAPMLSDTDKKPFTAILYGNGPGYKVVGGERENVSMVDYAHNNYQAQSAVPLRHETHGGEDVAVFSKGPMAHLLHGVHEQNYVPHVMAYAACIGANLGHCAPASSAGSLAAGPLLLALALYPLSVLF
TNAP act hi DEA: TNAP (human) activation, high acceptor | AID 1136 | P05186 | activation factor at 20 µM | 200,000 tested, under 10 active | purified TNAP, CDP-star luminescence, 1 M DEA, 30 min; active compounds read high; 0 = EDTA background, 1 = DMSO-only activity;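 active means activation factor at least 2 at 20 µM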
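system = human TNAP | amount = enzyme diluted 1/800 final | reagent = 100 µM CDP-star substrate | signal = luminescent substrate turnover signal | dosing = one dose, 20 µM | benchmarks = EDTA negative control, DMSO positive control | measure = activation factor | timing = 30 min reaction, room temperature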
Arbovirus anti: blocks arbovirus infection. arbovirus infection cell-based antiviral screen. 200,000 tested, 0.37% active. inhibition, % at 10 µM; in the data active means inhibition above about 30%
TNAP inh no acc: blocks human TNAP activity with no phosphate acceptor present | AID 1012 | inhibition, % at 20 µM | purified TNAP, CDP-star luminescence, 30 min | P05186 | 200,000 tested, 0.26% active;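 active means tissue-nonspecific alkaline phosphatase inhibition above about 50% at 20 µM in the single-dose screen, limit read from the data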;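 further: 0% = DMSO negative control and 100% = EDTA positive control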
PKD1 kinase inh: blocks activity of human protein kinase D1; inhibition, % (concentration not given with the values); Q15139; PKD1 kinase fluorescence polarization assay; AID 797; 200,000 tested, 0.056% active; in the data active means inhibition above about 50%
* hit, by the source's call; / = no result shown.

SMILES	TNAP inh hi DEA	TNAP act hi DEA	Arbovirus anti	TNAP inh no acc	PKD1 kinase inh
Cc1ccc(-n2cccc2/C=C2/C(=N)N3C(=NC2=O)SN=C3S(C)(=O)=O)cc1Cl	6.0	0.9	34.3*	-46.9	8.9
CCOCCCNC(=S)NCCNc1nc2c(C)cccc2cc1C#N	-5.1	1.1	30.5*	-15.1	4.2
Cc1ccc2c(c1)C1C=CCC1C(C(=O)O)N2 (stereo unspecified)	13.4	0.9	4.9	9.6	-8.4
Cc1ccccc1-n1nc(CSc2nc3ccccc3[nH]2)c(-c2ccccc2)c1N	-2.3	1	39.9*	-272.9	0.3
CCCCNc1nnc(SCC(=O)c2c[nH]c3ccccc23)s1	-9.0	1.1	11.5	-3.9	-10.4
CCOc1ccc(C(Nc2ccc(C)cc2)P2(=O)OCCC(C)O2)cc1 (stereo unspecified)	0.8	1	2.4	-8.0	-1.6
S=c1[nH]nc(-c2ccccc2)n1/N=C/c1ccc(-c2ccccc2Cl)o1	7.1	0.9	-12.1	39.8	-6.6
Cc1ccc(N2C(=O)C3CC(c4ccccc4)=C4C5C=CC(C6C(=O)N(c7ccc(C)cc7C)C(=O)C56)C4C3C2=O)c(C)c1 (stereo unspecified)	-5.7	1.1	-1.0	-8.9	-1.0
NC(=O)c1ccc(-n2nnnc2SCC(=O)c2ccc(O)c(O)c2)cc1	14.8	0.9	10.7	82.4*	11.1
CC(C)CCN(C(=S)NC(=O)C1CCCCC1)c1c(N)n(Cc2ccccc2)c(=O)[nH]c1=O	-2.2	1	31.8*	-5.1	-5.2
COc1ccccc1N1CCN(S(=O)(=O)c2ccc3c(c2)n(C)c(=O)n3C)CC1	-3.4	1	15.6	-6.9	1.9
COCCCNCC1C(Oc2ccc(Cl)cc2)C(=O)N1c1ccccc1C (stereo unspecified)	-0.2	1	49.0*	-8.8	-3.7
CN(C(=O)c1coc(=O)c2ccccc12)c1ccc(Br)cc1	3.4	1	39.5*	-6.9	-4.4
COC(=O)c1ccc(CSc2n[nH]c(-c3ccccc3)n2)o1	1.6	1	3.2	70.0*	-0.1
COc1cccc(C(=O)N2CCN(Cc3cn[nH]c3-c3ccc(F)cc3F)CC2)c1	-6.8	1.1	-0.3	64.8*	0.8
CC1=NN(c2ccccc2)C(=O)/C1=C/C=C/C=C/N(C)C	55.1*	0.4	-4.1	36.4	-6.2
Cc1nc(CS(=O)c2ccc(Cl)cc2)cc(NCc2ccc(Cl)cc2Cl)n1 (stereo unspecified)	-5.5	1.1	85.0*	-13.1	-2.4
CC(=O)Nc1ccc(SCC(=O)N(CCC#N)c2cc(C)cc(C)c2)cc1	-0.1	1	49.0*	-8.0	-11.1
CCO[C@H]1OC(C(=O)O)=C[C@@H](c2ccc3c(c2)OCO3)[C@@H]1CCCO	-1.1	1	1.5	-3.1	-3.4
CCOc1ccccc1NC(=O)c1ccc(S(=O)(=O)N(C)C)cc1	-10.0	1.1	-1.7	3.8	-6.0
COc1ccc(-c2c3c(cc(C)[n+]2[O-])oc2ccc(OC)cc23)cc1	-1.5	1	39.6*	-9.1	-6.3
CC(NC(=O)Nc1ccccc1F)C(C)(C)C (stereo unspecified)	-2.0	1	4.1	-3.7	-0.8
Nn1c(SCC(=O)Nc2cc(S(=O)(=O)N3CCOCC3)ccc2Cl)nnc1-c1cccnc1	2.0	1	6.0	-4.8	-8.5
Nc1c(-c2ccccc2)c(CSc2nc3ccccc3[nH]2)nn1-c1cccc(Cl)c1	-0.7	1	34.4*	-76.7	-0.4
Cc1cccc(-n2nc(C)c3c(C(=O)O)cc(-c4cccs4)nc32)c1	-5.1	1.1	41.9*	-17.2	-3.7
SMILES	TNAP inh hi DEA	TNAP act hi DEA	Arbovirus anti	TNAP inh no acc	PKD1 kinase inh
CCc1ccc(-c2cc(C(=O)N/N=C/c3c[nH]c4ccccc34)[nH]n2)cc1	5.8	0.9	-29.0	22.2	7.4
COC(=O)c1cc(-c2c[nH]c3ccccc23)n[nH]1	0.5	1	5.3	89.2*	0.1
O=C(NCCCn1ccnc1)c1ccc(S(=O)(=O)N2CCOCC2)cc1	-3.7	1	2.2	-8.8	0.7
Cc1cccc(C)c1-n1cccc1/C=C1/C(=N)N2C(=NC1=O)SN=C2S(C)(=O)=O	1.6	1	58.8*	-3.8	-0.1
O=[N+]([O-])c1ccc(-c2c(O)c3ccccc3c3nc4ccccc4nc23)cc1	25.7	0.7	31.6*	19.6	2.5
Cn1cc(CN2C[C@H]3CC[C@H]2C3)c(-c2ccccc2F)n1	-1.8	1	3.7	-7.5	-1.3
COc1ccc(-c2cc(C(=O)NN)[nH]n2)cc1OC	3.7	1	-5.0	30.2	0.6
COc1ccc(-n2nnnc2SCC(=O)c2ccc(O)c(O)c2)cc1	17.5	0.8	-14.1	75.6*	-2.3
COc1ccc(-c2[nH]ncc2CN2C[C@@H]3CCC[C@H]2C3)c(F)c1	-7.2	1.1	8.6	76.1*	1.3
COc1ccc(-c2cc(-c3ccc(Br)cc3)nc3ncnn23)cc1OC	-1.8	1	72.1*	-9.8	2.7
CCN(c1ccc(NC(=O)CN2C(=O)NC3(CCOc4ccccc43)C2=O)cc1)C(C)C (stereo unspecified)	-6.3	1.1	-19.6	-7.4	1.7
COc1ccc(-c2csc(Nc3ccc(C)cn3)n2)cc1OC	-6.5	1.1	52.6*	-7.9	6.8
CC1(C)CC(=O)C(CC(=O)Nc2cc(C(F)(F)F)ccc2Cl)C(=O)C1	35.3	0.6	2.1	52.3*	-4.1
COCCNC(=O)c1cc2cc(Cl)cc(Cl)c2oc1=O	-5.0	1.1	2.9	-11.4	1.0
O=C(COc1ccc(Cl)cc1)Nc1ncc([N+](=O)[O-])s1	-0.9	1	30.5*	-3.8	0.1
Cc1cc(C)cc(N(CCC#N)C(=O)CSc2nc3nc(C)cc(C)n3n2)c1	-3.5	1	1.8	-7.6	2.0
C=CCn1c(CCNC(=O)c2cccs2)nnc1SCC(=O)Nc1cccc(F)c1	-2.0	1	2.4	-8.7	0.8
COc1ccc2oc3cc(C)[n+]([O-])c(-c4ccc(Cl)cc4)c3c2c1	1.1	1	44.9*	-4.1	0.0
COc1ccc(-c2cc(-c3ccc(OC)cc3)[nH]n2)cc1	-9.0	1.1	-19.4	66.5*	5.7
O=c1oc(-c2ccccc2)nc2sc3c(c12)CCCC3	1.7	1	31.8*	-7.7	3.5
CN1CCN(S(=O)(=O)c2ccc(NC(=S)NC(=O)c3ccc(Cl)cc3)cc2)CC1	-5.4	1.1	48.6*	20.7	1.6
CC1(C)CC(=O)C(C2=NC3(CCCCC3)Cc3ccccc32)=C(O)C1	-4.4	1	-7.5	-4.6	2.2
O=C(CSc1nnc(NC(=O)c2c(F)cccc2F)s1)Nc1ccc(F)cc1	0.8	1	36.9*	-4.7	-6.2
O=c1oc(-c2cc3ccccc3o2)nc2sc3c(c12)CCCC3	1.2	1	77.9*	-5.0	1.4
CCO[C@@H]1OC(C(=O)N2CCCCCCC2)=C[C@H](c2cn(C(C)=O)c3ccccc23)[C@H]1CCCO	-2.2	1	-0.5	-4.1	-5.6
C/C(=N\NC(=O)c1ccccc1)c1nc2ccccc2n1C	1.7	1	41.4*	-21.2	-0.2
Cc1ccc(N=Nc2c(=O)[nH]n3c(C)cc(C)nc23)cc1	14.2	0.9	-8.4	27.2	0.6
COC(=O)c1ccc(CSc2n[nH]c(C)n2)o1	-1.3	1	-1.0	-3.5	-3.8

Screening data (PubChem BioAssay)
